Measurements from ChEMBL document CHEMBL1123265, “Synthesis and antihypertensive activity of 4-(cyclic amido)-2H-1-benzopyrans” (1986).

Tests used:
Format in all cases: functional
Rattus norvegicus [1] = test: Maximum fall in blood pressure was evaluated at an oral dose of 0.3 mg/kg in (SHR) spontaneous hypertensive rats
Method in brief: (§1)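 Conscious spontaneously hypertensive rats (Okamoto-derived, 14–24 weeks old; systolic pressure >180 mmHg counted as hypertensive), six or more per dose level. Given orally by dosing needle into the esophagus as solution or suspension in 1% w/v methylcellulose. Systolic pressure read by tail cuff, each reading the mean of at least six recordings, taken before dosing and at intervals up to 6 h; maximum fall recorded.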

Rattus norvegicus [2] = test: Maximum fall in blood pressure was evaluated at an oral dose of 1.0 mg/kg in (SHR) spontaneous hypertensive rats; method in brief: as §1
Rattus norvegicus [3] = test: Maximum fall in blood pressure was evaluated at an oral dose of 10.0 mg/kg in (SHR) spontaneous hypertensive rats; method in brief: as §1
Rattus norvegicus [4] = test: Maximum fall in blood pressure was evaluated at an oral dose of 0.1 mg/kg in (SHR) spontaneous hypertensive rats; method in brief: as §1
Rattus norvegicus [5] = test: Maximum fall in blood pressure was evaluated at an oral dose of 3.0 mg/kg in (SHR) spontaneous hypertensive rats; method in brief: as §1
Rattus norvegicus [6] = test: Maximum fall in blood pressure was evaluated at an oral dose of 10 mg/kg in (SHR) spontaneous hypertensive rats; method in brief: as §1
Rattus norvegicus [7] = test: Maximum fall in blood pressure was evaluated at an oral dose of 0.03 mg/kg in (SHR) spontaneous hypertensive rats; method in brief: as §1

SMILES	Max fall in blood pressure (Rattus norvegicus [1]) [%]	Max fall in blood pressure (Rattus norvegicus [2]) [%]	other results
CC(=O)c1ccc2c(c1)C(N1CCCC1=O)[C@H](O)C(C)(C)O2 (stereo partly specified)	33	56	–
CN1CCCN(C2=CC(C)(C)Oc3ccc(C#N)cc32)C1=O	–	29	–
CC1(C)Oc2ccc(C#N)cc2C(N2CCCCCC2=O)[C@@H]1O (stereo partly specified)	–	10	–
CC1(C)C=C(N2CCCC2=O)c2cc(Cl)ccc2O1	–	–	Max fall in blood pressure (Rattus norvegicus [3]): 36%
CC1(C)C=C(N2CCCC2=O)c2cc([N+](=O)[O-])ccc2O1	–	68	–
CC1(C)Oc2ccc(C#N)cc2C(N2CCCCCCC2=O)[C@@H]1O (stereo partly specified)	–	–	Max fall in blood pressure (Rattus norvegicus [3]): 11%
CC(=O)c1ccc2c(c1)C(N1CCCC1=O)=CC(C)(C)O2	–	48	–
CC1(C)C=C(N2CCSC2=O)c2cc(C#N)ccc2O1	9	27	–
CC1(C)Oc2ccc(C#N)cc2C(N2OCCC2=O)[C@@H]1O (stereo partly specified)	–	–	Max fall in blood pressure (Rattus norvegicus [3]): 19%
CC1(C)Oc2ccc(C#N)cc2C(N2CCCC2=O)C1O (single isomer, unassigned) [CROMAKALIM]	47	–	Max fall in blood pressure (Rattus norvegicus [4]): 31%
CC1(C)Oc2ccc(C=O)cc2C(N2CCCC2=O)[C@@H]1O (stereo partly specified)	–	–	Max fall in blood pressure (Rattus norvegicus [3]): 25%
CC1(C)Oc2ccc(C#N)cc2C(N2CCSC2=O)[C@@H]1O (stereo partly specified)	27	30	–
CC1(C)C=C(N2CCCCC2=O)c2cc(C#N)ccc2O1	25	55	–
CN1CCCN(C2c3cc(C#N)ccc3OC(C)(C)[C@H]2O)C1=O (stereo partly specified)	–	23	–
CC1(C)Oc2ccc(C#N)cc2[C@@H](N2CCCC2=O)[C@@H]1O (single isomer, unassigned) [LEVCROMAKALIM]	–	23	Max fall in blood pressure (Rattus norvegicus [3]): 46%
CC1(C)Oc2ccc(C#N)cc2C(N2CCN(Cc3ccccc3)CC2=O)[C@@H]1O (stereo partly specified)	26	35	Max fall in blood pressure (Rattus norvegicus [4]): 10%
CC1(C)Oc2ccc(C#N)cc2C(N2CCCC2=O)[C@@H]1OC=O (stereo partly specified)	31	36	–
CC1(C)Oc2ccc(C#N)cc2C(N2CCN(C(=O)c3ccco3)CC2=O)[C@@H]1O (stereo partly specified)	–	15	Max fall in blood pressure (Rattus norvegicus [5]): 43%
CC1(C)C=C(N2CCCC2=O)c2cc(C#N)ccc2O1	47	–	–
CC1(C)Oc2ccc(C#N)cc2C(N2CCCC2=O)[C@@H]1O (stereo partly specified)	39	47	Max fall in blood pressure (Rattus norvegicus [4]): 13%
CC1(C)Oc2ccc(C#N)cc2C(N2CCN(C(=O)c3ccccc3)CC2=O)[C@@H]1O (stereo partly specified)	–	–	Max fall in blood pressure (Rattus norvegicus [3]): 14%
CC1(C)Oc2cc([N+](=O)[O-])c(N)cc2C(N2CCCC2=O)[C@@H]1O (stereo partly specified)	–	25	–
CC(=O)O[C@H]1C(N2CCCC2=O)c2cc(C#N)ccc2OC1(C)C (stereo partly specified)	–	30	Max fall in blood pressure (Rattus norvegicus [5]): 39%
CC1(C)Oc2c(cccc2[N+](=O)[O-])C(N2CCCC2=O)[C@@H]1O (stereo partly specified)	–	7	–
CC1(C)Oc2ccc(C#N)cc2C(N2CC[N+](C)(C)CC2=O)[C@@H]1O.[I-] (stereo partly specified)	–	9	–

SMILES	Max fall in blood pressure (Rattus norvegicus [1]) [%]	Max fall in blood pressure (Rattus norvegicus [2]) [%]	other results
CC(=O)N1CCN(C2c3cc(C#N)ccc3OC(C)(C)[C@H]2O)C(=O)C1 (stereo partly specified)	–	17	Max fall in blood pressure (Rattus norvegicus [5]): 23%
CC1(C)C=C(N2CCCCCC2=O)c2cc(C#N)ccc2O1	–	15	Max fall in blood pressure (Rattus norvegicus [6]): 36%
COC(=O)c1ccc2c(c1)C(N1CCCCC1=O)[C@H](O)C(C)(C)O2 (stereo partly specified)	13	42	–
O=C1CCCN1C1c2cc([N+](=O)[O-])ccc2OC[C@H]1O (stereo partly specified)	–	–	Max fall in blood pressure (Rattus norvegicus [3]): 5%
CCCCN1CCN(C2c3cc(C#N)ccc3OC(C)(C)[C@H]2O)C(=O)C1 (stereo partly specified)	48	61	Max fall in blood pressure (Rattus norvegicus [4]): 18%
CC1(C)Oc2ccc(C#N)cc2C(N2CCSCC2=O)[C@@H]1O (stereo partly specified)	–	9	Max fall in blood pressure (Rattus norvegicus [6]): 12%
COC(=O)C1=C(C)NC(C)=C(C(=O)OC)C1c1ccccc1[N+](=O)[O-] [NIFEDIPINE]	–	13	Max fall in blood pressure (Rattus norvegicus [3]): 36%; Max fall in blood pressure (Rattus norvegicus [5]): 27%
CC1Oc2ccc([N+](=O)[O-])cc2C(N2CCCC2=O)[C@@H]1O (stereo partly specified)	–	–	Max fall in blood pressure (Rattus norvegicus [3]): 34%
CC1(C)Oc2ccc(C#N)cc2C(N2CCCC2=S)[C@@H]1O (stereo partly specified)	39	–	Max fall in blood pressure (Rattus norvegicus [4]): 16%
CC1(C)Oc2ccc(C#N)cc2C(N2CCOC2=O)[C@@H]1O (stereo partly specified)	20	29	–
CC(=O)c1ccc2c(c1)C(N1CCCCC1=O)[C@H](O)C(C)(C)O2 (stereo partly specified)	29	66	–
CN1CCN(C2c3cc(C#N)ccc3OC(C)(C)[C@H]2O)C(=O)C1 (stereo partly specified)	37	–	Max fall in blood pressure (Rattus norvegicus [4]): 20%
CC(=O)c1ccc2c(c1)C(N1CCN(C(=O)c3ccc(F)cc3)CC1=O)[C@H](O)C(C)(C)O2 (stereo partly specified)	–	–	Max fall in blood pressure (Rattus norvegicus [3]): 16%
CC1(C)Oc2ccc(Cl)cc2C(N2CCCC2=O)[C@@H]1O (stereo partly specified)	–	8	Max fall in blood pressure (Rattus norvegicus [6]): 37%
CC(=O)Nc1cc2c(cc1[N+](=O)[O-])C(N1CCCC1=O)[C@H](O)C(C)(C)O2 (stereo partly specified)	62	–	Max fall in blood pressure (Rattus norvegicus [4]): 37%
CC1(C)Oc2ccc(C#N)cc2C(N2CCOCC2=O)[C@@H]1O (stereo partly specified)	26	27	–
CC1(C)Oc2ccccc2C(N2CCCC2=O)[C@@H]1O (stereo partly specified)	–	–	Max fall in blood pressure (Rattus norvegicus [6]): 9%
COC(=O)c1ccc2c(c1)C(N1CCCC1=O)[C@H](O)C(C)(C)O2 (stereo partly specified)	11	20	Max fall in blood pressure (Rattus norvegicus [6]): 44%
CC1(C)Oc2ccc([N+](=O)[O-])cc2C(N2CCCC2=O)[C@@H]1O (stereo partly specified)	27	63	–
CC(=O)Nc1cc2c(cc1[N+](=O)[O-])OC(C)(C)[C@@H](O)C2N1CCCC1=O (stereo partly specified)	–	3	Max fall in blood pressure (Rattus norvegicus [5]): 14%
CC1(C)Oc2ccc(C#N)cc2C(N2CCNCC2=O)[C@@H]1O (stereo partly specified)	53	–	Max fall in blood pressure (Rattus norvegicus [4]): 28%
CC1(C)Oc2ccc(C#N)cc2C(N2CCCCC2=O)[C@@H]1O (stereo partly specified)	49	59	Max fall in blood pressure (Rattus norvegicus [7]): 27%; Max fall in blood pressure (Rattus norvegicus [4]): 46%
CC1(C)CC(N2CCCC2=O)c2cc(C#N)ccc2O1 (stereo unspecified)	–	15	Max fall in blood pressure (Rattus norvegicus [5]): 45%
CC1(C)Oc2ccc(C#N)cc2C(N2CCCC2)[C@@H]1O (stereo partly specified)	21	29	Max fall in blood pressure (Rattus norvegicus [4]): 8%
CC1(C)Oc2cc([N+](=O)[O-])ccc2C(N2CCCC2=O)[C@@H]1O (stereo partly specified)	12	56	Max fall in blood pressure (Rattus norvegicus [6]): 68%
